Test results taken from ChEMBL document CHEMBL1153560, “In vitro activities of doripenem and six comparator drugs against 423 aerobic and anaerobic bacterial isolates from infected diabetic foot wounds” (2008).
≈ marks a conversion by molar mass, not a printed value.

Legend:
Assay type in all cases: functional
Corynebacterium striatum [1] = test: Antibacterial activity against Corynebacterium striatum isolated from patient with diabetic foot infection after 48 hrs by broth microdilution method
Method in brief: (§1)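 Isolates were subcultured on Trypticase soy blood agar. Broth microdilution used cation-adjusted Mueller-Hinton broth with lysed horse blood, in-house trays of twofold drug dilutions stored at −70°C. Colonies from overnight growth gave a final inoculum of about 5 × 10^5 CFU/ml. Trays were read after 18 to 24 h at 37°C, up to 48 h for some strains.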

Klebsiella oxytoca [2] = test: Antibacterial activity against Klebsiella oxytoca isolated from patient with diabetic foot infection assessed as percent resistant isolates after 18 to 24 hrs by broth microdilution method
Method in brief: (§2)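 Aerobes subcultured on Trypticase soy blood agar, then broth microdilution in cation-adjusted Mueller-Hinton broth. Trays prepared in-house with twofold dilutions and stored at −70°C. Overnight colonies suspended to about 5 × 10^5 CFU/ml final. Read after 18 to 24 h at 37°C. QC strains included S. aureus ATCC 29213 and E. coli ATCC 25922.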

Klebsiella aerogenes = test: Antibacterial activity against Enterobacter aerogenes isolated from patient with diabetic foot infection after 18 to 24 hrs by broth microdilution method
Method in brief: (§3)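 Isolates were subcultured on Trypticase soy blood agar and tested by broth microdilution in cation-adjusted Mueller-Hinton broth. In-house trays of twofold drug dilutions were stored at −70°C. Overnight colonies gave a final inoculum of about 5 × 10^5 CFU/ml. Plates were read after 18 to 24 h at 37°C.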

[3] = system: Staphylococcus epidermidis; test: Antibacterial activity against Staphylococcus epidermidis isolated from patient with diabetic foot infection after 18 to 24 hrs by broth microdilution method; method in brief: as §3
Klebsiella pneumoniae [4] = test: Antibacterial activity against Klebsiella pneumoniae isolated from patient with diabetic foot infection after 18 to 24 hrs by broth microdilution method; method in brief: as §3
Staphylococcus aureus = test: Antibacterial activity against methicillin-resistant Staphylococcus aureus isolated from patient with diabetic foot infection after 18 to 24 hrs by broth microdilution method
Method in brief: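 Isolates grown on Trypticase soy blood agar, then tested by broth microdilution in unsupplemented cation-adjusted Mueller-Hinton broth. In-house trays held serial twofold drug dilutions and were stored at −70°C. Overnight colonies were suspended to a final inoculum near 5 × 10^5 CFU/ml, and trays read after 18–24 h at 37°C. QC strains: S. aureus ATCC 29213, E. coli ATCC 25922.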

Klebsiella oxytoca [5] = test: Antibacterial activity against Klebsiella oxytoca isolated from patient with diabetic foot infection after 18 to 24 hrs by broth microdilution method; method in brief: as §3
Streptococcus agalactiae = test: Antibacterial activity against Streptococcus agalactiae isolated from patient with diabetic foot infection assessed as percent resistant isolates after 18 to 24 hrs by broth microdilution method
Method in brief: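 Streptococci subcultured on Trypticase soy blood agar and tested by broth microdilution in cation-adjusted Mueller-Hinton broth with lysed horse blood. In-house twofold dilution trays stored at −70°C. About 5 × 10^5 CFU/ml final inoculum from overnight colonies. Read after 18 to 24 h at 37°C.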

[6] = system: Staphylococcus haemolyticus; test: Antibacterial activity against Staphylococcus haemolyticus isolated from patient with diabetic foot infection assessed as percent resistant isolates after 18 to 24 hrs by broth microdilution method
[7] = system: Staphylococcus epidermidis; test: Antibacterial activity against Staphylococcus epidermidis isolated from patient with diabetic foot infection assessed as percent resistant isolates after 18 to 24 hrs by broth microdilution method; method in brief: as §2
Klebsiella pneumoniae [8] = test: Antibacterial activity against Klebsiella pneumoniae isolated from patient with diabetic foot infection assessed as percent resistant isolates after 18 to 24 hrs by broth microdilution method; method in brief: as §2
Streptococcus pyogenes = test: Antibacterial activity against Streptococcus pyogenes isolated from patient with diabetic foot infection assessed as percent resistant isolates after 18 to 24 hrs by broth microdilution method
Method in brief: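 Isolates subcultured on Trypticase soy blood agar. MICs by broth microdilution in cation-adjusted Mueller-Hinton broth with lysed horse blood, in in-house trays of serial twofold drug dilutions stored at −70°C. Colonies from overnight growth were suspended to a final inoculum of about 5 × 10^5 CFU/ml. Read after 18–24 h at 37°C.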

Corynebacterium xerosis = test: Antibacterial activity against Corynebacterium xerosis isolated from patient with diabetic foot infection after 48 hrs by broth microdilution method; method in brief: as §1
[9] = system: Corynebacterium amycolatum; test: Antibacterial activity against Corynebacterium amycolatum isolated from patient with diabetic foot infection after 48 hrs by broth microdilution method; method in brief: as §1
Corynebacterium striatum [10] = test: Antibacterial activity against Corynebacterium striatum isolated from patient with diabetic foot infection assessed as percent resistant isolates after 48 hrs by broth microdilution method
Method in brief: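 Isolates subcultured on Trypticase soy blood agar. Broth microdilution in cation-adjusted Mueller-Hinton broth with lysed horse blood, using in-house twofold dilution trays stored at −70°C. Inoculum from overnight colonies at about 5 × 10^5 CFU/ml final. Read after 18 to 24 h at 37°C, up to 48 h for some Corynebacterium strains.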

Compound | MIC50 (Corynebacterium striatum [1]) [µg/mL] | MIC90 (Corynebacterium striatum [1]) [µg/mL] | Activity (Klebsiella oxytoca [2]) [%] | MIC50 (Klebsiella aerogenes) [µg/mL] | MIC90 (Klebsiella aerogenes) [µg/mL] | MIC50 [3] [µg/mL] | MIC90 [3] [µg/mL] | MIC50 (Klebsiella pneumoniae [4]) [µg/mL] | MIC90 (Klebsiella pneumoniae [4]) [µg/mL] | MIC50 (Staphylococcus aureus) [µg/mL] | MIC90 (Staphylococcus aureus) [µg/mL] | MIC50 (Klebsiella oxytoca [5]) [µg/mL] | MIC90 (Klebsiella oxytoca [5]) [µg/mL] | Activity (Streptococcus agalactiae) [%] | Activity [6] [%] | Activity [7] [%] | Activity (Klebsiella pneumoniae [8]) [%] | Activity (Streptococcus pyogenes) [%] | MIC50 (Corynebacterium xerosis) [µg/mL] | MIC90 (Corynebacterium xerosis) [µg/mL] | other results
C[C@@H](O)[C@H]1C(=O)N2C(C(=O)O)=C(S[C@@H]3CN[C@H](C(=O)Nc4cccc(C(=O)O)c4)C3)[C@H](C)[C@H]12 [ERTAPENEM] | 0.5 (≈ 1.05 µM) | 1 (≈ 2.1 µM) | 0 | 0.06 (≈ 0.126 µM) | 0.5 (≈ 1.05 µM) | 2 (≈ 4.21 µM) | 8 (≈ 16.8 µM) | ≤ 0.015 | ≤ 0.015 | 2 (≈ 4.21 µM) | > 32 | ≤ 0.015 | ≤ 0.015 | 0 | 73 | 67 | 0 | 0 | 0.5 (≈ 1.05 µM) | 1 (≈ 2.1 µM) | MIC50 [9]: 1 µg/mL (≈ 2.1 µM); MIC90 [9]: 32 µg/mL (≈ 67.3 µM)
C[C@@H](O)[C@H]1C(=O)N2C(C(=O)O)=C(SCCNC=N)C[C@H]12 [IMIPENEM ANHYDROUS] | 0.03 (≈ 0.1 µM) | 0.125 (≈ 0.418 µM) | 0 | 1 (≈ 3.34 µM) | 2 (≈ 6.68 µM) | 0.125 (≈ 0.418 µM) | 0.5 (≈ 1.67 µM) | 0.25 (≈ 0.835 µM) | 1 (≈ 3.34 µM) | 0.25 (≈ 0.835 µM) | 4 (≈ 13.4 µM) | 0.25 (≈ 0.835 µM) | 1 (≈ 3.34 µM) | 0 | 73 | 67 | 0 | 0 | 0.03 (≈ 0.1 µM) | 0.125 (≈ 0.418 µM) | MIC50 [9]: 0.25 µg/mL (≈ 0.835 µM); MIC90 [9]: 32 µg/mL (≈ 107 µM); Activity (Corynebacterium striatum [10]): 0%
C[C@@H](O)[C@H]1C(=O)N2C(C(=O)O)=C(S[C@@H]3CN[C@H](C(=O)N(C)C)C3)[C@H](C)[C@H]12 [MEROPENEM] | 0.125 (≈ 0.326 µM) | 0.25 (≈ 0.652 µM) | 0 | 0.06 (≈ 0.156 µM) | 0.5 (≈ 1.3 µM) | 1 (≈ 2.61 µM) | 4 (≈ 10.4 µM) | 0.03 (≈ 0.0782 µM) | 0.06 (≈ 0.156 µM) | 2 (≈ 5.22 µM) | 16 (≈ 41.7 µM) | 0.03 (≈ 0.0782 µM) | 0.06 (≈ 0.156 µM) | 0 | 73 | 67 | 0 | 0 | 0.125 (≈ 0.326 µM) | 0.25 (≈ 0.652 µM) | Activity (Corynebacterium striatum [10]): 0%
